Reference: ChEMBL document CHEMBL5360668, “Discovery of Potent Allosteric DRP1 Inhibitors by Disrupting Protein-Protein Interaction with MiD49” (ACS Med Chem Lett, 2023)
In brackets after ≈: the same amount, converted by molar mass. Activity calls are given as the source filed them. The rule behind the calls is not given here.

What was measured:
[1] = Negative allosteric modulator activity at human N-terminal His-tagged DRP1-human C-terminal GST-tagged MiD49 protein protein interaction expressed in Escherichia coli BL21 (DE3) incubated for 90 mins by AlphaLISA assay
Summary of the method: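 AlphaLISA proximity assay. Glutathione donor and nickel chelate acceptor beads added, then 60 min at room temperature protected from light before signal read. Hits run as 11-point dose–response with TruHits counter-screen.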

A549 [2] = experiment: Inhibition of CCCP-induced mitochondrial fragmentation in human A549 cells preincubated for 1 hr followed by CCCP stimulation for 3 hrs by Alexa Fluor 488/568 and Hoechst staining based high-content imaging analysis; assay type: functional, cell-based; conditions: time 4.0 hrs
Summary of the method: (§1)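 A549 cells exposed to compound 1 h at 37 °C, then co-treated with CCCP (5 μM) a further 3 h at 37 °C. Cells fixed in paraformaldehyde and stained with anti-TOM20 primary and goat anti-mouse secondary. Mitochondrial morphology scored by high-content imaging with a supervised machine-learning classifier trained on control siRNA (normal), OPA1 siRNA (fragmented) and DRP1 siRNA (hypertubular) images.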

A549 [3] = experiment: Inhibition of CCCP-induced mitochondrial fragmentation in human A549 cells at 0.37 to 3.3 uM preincubated for 1 hr followed by CCCP stimulation for 3 hrs by Alexa Fluor 488/568 and Hoechst staining based high-content imaging analysis; assay type: functional, cell-based; conditions: dose 0.37-3.3 µM, time 4.0 hrs; summary of the method: as §1
A549 [4] = experiment: Inhibition of CCCP-induced mitochondrial morphology change in human A549 cells at 10 uM preincubated for 1 hr followed by CCCP stimulation for 3 hrs by Alexa Fluor 488/Hoechst 33342 staining based high-content imaging analysis; assay type: functional, cell-based; conditions: time 4.0 hrs; summary of the method: as §1
[5] = Solubility of compound in PBS at pH 7.5; assay type: physicochemical

SMILES | IC50 [1] | also measured
CC(C)C(=O)Nc1ccc2nc(-c3ccccc3)cc(-n3ccnc3)c2c1 | 22000 nM | –
O=C(Nc1ccc2nc(-c3ccccc3)cc(N3CCC3)c2c1)C1COC1 | 100 nM | inhibition (A549 [2]): Dose-Dependent Effect; inhibition (A549 [3]): Active; inhibition (A549 [4]): Active; solubility [5]: 281 µM (≈ 101 µg/mL)
CC(C)C(=O)Nc1ccc2nc(-c3ccccc3)cc(N3CCCC3=O)c2c1 | > 100000 nM | –
CC(C)C(=O)Nc1ccc2nc(-c3ccccc3)cc(N3CCOCC3)c2c1 | 22000 nM | –
CCNc1cc(-c2ccccc2)nc2ccc(NC(=O)C(C)C)cc12 | 4300 nM | –
CCOc1cc(-c2ccccc2)nc2ccc(NC(=O)C(C)C)cc12 | 3600 nM | –
CC(C)C(=O)Nc1ccc2nc(-c3ccccc3)cc(N3CC(F)C3)c2c1 | 290 nM | –
COc1ccc(-c2cc(N3CCC3)c3cc(NC(=O)C4COC4)ccc3n2)cc1 | 140 nM | –
CC(C)C(=O)Nc1ccc2nc(-c3ccccc3)cc(N3CCCC3)c2c1 | 450 nM | –
CC(C)C(=O)Nc1ccc2nc(-c3ccccc3)cc(N(C)C)c2c1 | 11000 nM | –
CC(C)C(=O)Nc1ccc2nc(-c3ccccc3)cc(N3CCC3)c2c1 | 120 nM | –
O=C(Nc1ccc2nc(-c3ccccc3)cc(N3CC(O)C3)c2c1)C1COC1 | 290 nM | –
CC(C)C(=O)Nc1ccc2nc(-c3ccccc3)cc(-n3cccn3)c2c1 | 12000 nM | –
CC(C)C(=O)Nc1ccc2nc(-c3ccccc3)cc(N3CCCCC3)c2c1 | 13000 nM | –
Cc1ccc(-c2cc(N3CCC3)c3cc(NC(=O)C(C)C)ccc3n2)cc1 | 50 nM | solubility [5]: 11 µM (≈ 3.95 µg/mL)
CC1CN(c2cc(-c3ccccc3)nc3ccc(NC(=O)C(C)C)cc23)C1 | 580 nM | –
